Measured values taken from ChEMBL document CHEMBL1811786, “Identification of MK-5710 ((8aS)-8a-methyl-1,3-dioxo-2-[(1S,2R)-2-phenylcyclo- propyl]-N-(1-phenyl-1H-pyrazol-5-yl)hexahydro-imidazo[1,5-a]pyrazine-7(1H)-carboxamide), a potent smoothened antagonist for use in Hedgehog pathway dependent malignancies, part 2” (Bioorg Med Chem Lett, 2011).
pIC50: −log10 of the molar value.

Experiments:
Protein smoothened [1] = target: T1, Protein smoothened (Homo sapiens, UniProt Q99835); test: Displacement of BODIPY-cyclopamine from human Smo expressed in HEK293 cells in presence of 2% fetal calf serum; assay type: cell-based
Outline: (§1)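 Competition binding: displacement of fluorescently labeled bodipy-cyclopamine from recombinant human Smo expressed in HEK-293 cells. Run in 2% fetal calf serum and, separately, in 20% normal human serum. IC50 values are means of at least five experiments.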

Protein smoothened [2] = target: T1, Protein smoothened; test: Displacement of BODIPY-cyclopamine from human Smo expressed in HEK293 cells in presence of 20% normal human serum; assay type: cell-based; outline: as §1
Rattus norvegicus = organism: Rattus norvegicus; test: Clearance in rat; assay type: ADME, organism-based; details: in vivo
[3] = Half life in rat; assay type: ADME, organism-based; details: in vivo
[4] = Volume of distribution at steady state in rat; assay type: ADME, organism-based; details: in vivo, read-out: Vdss
[5] = Oral bioavailability in rat; assay type: ADME, organism-based; details: in vivo
Canis familiaris = organism: Canis familiaris; test: Clearance in dog; assay type: ADME, organism-based, Canis lupus familiaris; details: in vivo
[6] = Half life in dog; assay type: ADME, organism-based, Canis lupus familiaris; details: in vivo
[7] = Volume of distribution at steady state in dog; assay type: ADME, organism-based, Canis lupus familiaris; details: in vivo, read-out: Vdss
[8] = Antiproliferative activity against irradiated Ptch +/- mouse medulloblastoma cells; assay type: functional; details: Medulloblastoma cell, light or radiation study
Outline: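 Proliferation of irradiated Ptch +/- mouse medulloblastoma cells, which depend on the Hh pathway; readout reported as CC50.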

[9] = Oral bioavailability in dog; assay type: ADME, organism-based, Canis lupus familiaris; details: in vivo
[10] = Plasma protein binding in human assessed as unbound fraction; assay type: ADME, cell-free
CYP2C9 = CYP2C9 (Homo sapiens, UniProt P11712); test: Inhibition of CYP2C9 at 10 uM; assay type: ADME
CYP3A4 = CYP3A4 (Homo sapiens, UniProt P08684); test: Inhibition of CYP3A4 at 10 uM; assay type: ADME
Chain of CYP3A4 (P08684 whole entry): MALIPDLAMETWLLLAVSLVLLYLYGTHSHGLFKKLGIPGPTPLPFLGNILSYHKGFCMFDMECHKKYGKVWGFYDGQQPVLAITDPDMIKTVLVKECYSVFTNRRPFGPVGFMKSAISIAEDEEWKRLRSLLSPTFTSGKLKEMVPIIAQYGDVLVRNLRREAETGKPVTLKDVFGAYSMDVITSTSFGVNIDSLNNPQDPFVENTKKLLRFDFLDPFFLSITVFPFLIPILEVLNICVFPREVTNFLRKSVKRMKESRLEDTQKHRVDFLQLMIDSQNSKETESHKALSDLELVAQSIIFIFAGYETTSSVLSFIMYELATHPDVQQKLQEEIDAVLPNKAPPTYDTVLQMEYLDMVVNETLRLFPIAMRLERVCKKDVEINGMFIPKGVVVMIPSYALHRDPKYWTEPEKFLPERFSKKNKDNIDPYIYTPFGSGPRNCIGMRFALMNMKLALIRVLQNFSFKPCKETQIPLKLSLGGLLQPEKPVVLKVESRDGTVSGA

T1 sequence (Q99835 whole entry): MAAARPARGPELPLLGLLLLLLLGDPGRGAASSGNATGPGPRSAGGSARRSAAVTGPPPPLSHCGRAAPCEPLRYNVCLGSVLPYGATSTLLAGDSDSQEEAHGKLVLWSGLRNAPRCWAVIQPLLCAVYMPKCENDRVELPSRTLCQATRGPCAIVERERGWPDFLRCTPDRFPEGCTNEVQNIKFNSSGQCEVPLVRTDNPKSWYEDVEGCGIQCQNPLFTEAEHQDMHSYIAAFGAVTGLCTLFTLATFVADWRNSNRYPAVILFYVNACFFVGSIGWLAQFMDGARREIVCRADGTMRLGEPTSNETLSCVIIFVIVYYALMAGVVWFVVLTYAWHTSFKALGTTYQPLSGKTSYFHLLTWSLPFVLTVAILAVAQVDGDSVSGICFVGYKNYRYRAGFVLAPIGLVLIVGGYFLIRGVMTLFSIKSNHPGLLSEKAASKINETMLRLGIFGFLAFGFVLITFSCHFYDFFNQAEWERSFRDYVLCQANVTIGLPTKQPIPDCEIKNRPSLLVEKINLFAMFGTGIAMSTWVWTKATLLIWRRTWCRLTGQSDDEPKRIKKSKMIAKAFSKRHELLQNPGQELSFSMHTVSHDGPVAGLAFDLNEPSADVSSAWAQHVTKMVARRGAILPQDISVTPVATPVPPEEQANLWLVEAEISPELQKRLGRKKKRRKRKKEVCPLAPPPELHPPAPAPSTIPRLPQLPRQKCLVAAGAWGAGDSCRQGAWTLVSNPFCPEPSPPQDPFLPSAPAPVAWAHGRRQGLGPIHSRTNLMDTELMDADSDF
Chain of CYP2C9 (P11712 whole entry): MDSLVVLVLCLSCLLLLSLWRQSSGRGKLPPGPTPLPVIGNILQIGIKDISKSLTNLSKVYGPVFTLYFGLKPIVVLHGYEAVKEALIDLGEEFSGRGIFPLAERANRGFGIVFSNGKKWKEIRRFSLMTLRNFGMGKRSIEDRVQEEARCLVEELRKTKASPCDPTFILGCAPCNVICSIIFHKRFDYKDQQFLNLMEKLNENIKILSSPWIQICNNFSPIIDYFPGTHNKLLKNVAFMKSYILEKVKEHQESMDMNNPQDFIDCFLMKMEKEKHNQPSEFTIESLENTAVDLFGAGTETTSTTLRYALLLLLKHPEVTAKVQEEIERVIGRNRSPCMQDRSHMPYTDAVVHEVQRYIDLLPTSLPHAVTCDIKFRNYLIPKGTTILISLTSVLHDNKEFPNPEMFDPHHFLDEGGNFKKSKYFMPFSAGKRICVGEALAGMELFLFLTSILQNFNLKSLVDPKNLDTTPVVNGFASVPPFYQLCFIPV

| pIC50 (Protein smoothened [1]) | pIC50 (Protein smoothened [2]) | clearance (Rattus norvegicus) [mL/min/kg] | half-life [3] [h] | Vd [4] [L/kg] | bioavailability [5] [%] | Compound | other results |
| --- | --- | --- | --- | --- | --- | --- | --- |
| 7.11 | 6.92 | 41 | 0.6 | 2.1 | – | CN(C)C(=O)c1cc(Cl)c(NC(=O)N2CCN3C(=O)N([C@H]4C[C@@H]4c4ccccc4)C(=O)[C@@H]3C2)c(Cl)c1 | – |
| 7.68 | 7.38 | 58 | 10 | 10 | 41 | O=C(Nc1cccnc1-c1ccsc1)N1CCN2C(=O)N([C@H]3C[C@@H]3c3ccccc3)C(=O)[C@@H]2C1 | clearance (Canis familiaris): 7.6 mL/min/kg; half-life [6]: 3.1 h; Vd [7]: 1 L/kg |
| 6.64 | 6.16 | 46 | 2.2 | 8 | 30 | O=C(Nc1cccc(Cl)c1Cl)N1CCN2C(=O)N([C@H]3C[C@@H]3c3ccccc3)C(=O)[C@@H]2C1 | CC50 [8]: 12 nM; clearance (Canis familiaris): 4 mL/min/kg; half-life [6]: 10 h; Vd [7]: 2.5 L/kg; bioavailability [9]: 97% |
| 7.02 | – | – | – | – | – | O=C(Nc1ccccc1-c1ccccc1)N1CCN2C(=O)N(C3CC3c3ccccc3)C(=O)C2C1 (stereo in doubt; 5) | – |
| 7.38 | 7.17 | 5 | 3.2 | 0.6 | 74 | CS(=O)(=O)c1cc(Cl)c(NC(=O)N2CCN3C(=O)N([C@H]4C[C@@H]4c4ccccc4)C(=O)[C@@H]3C2)c(Cl)c1 | clearance (Canis familiaris): 1.7 mL/min/kg; half-life [6]: 1 h; Vd [7]: 0.3 L/kg |
| 8.40 | 7.82 | 54 | 1.3 | 4.1 | – | O=C(Nc1cccnc1-c1cccc(Cl)c1)N1CCN2C(=O)N([C@H]3C[C@@H]3c3ccccc3)C(=O)[C@@H]2C1 | – |
| 7.74 | 7.49 | – | – | – | – | O=C(Nc1ccnn1-c1cccc(Cl)c1)N1CCN2C(=O)N([C@H]3C[C@@H]3c3ccccc3)C(=O)[C@@H]2C1 | – |
| 6.17 | – | – | – | – | – | O=C(Nc1cccc(Cl)c1Cl)N1CCN2C(=O)N([C@@H]3C[C@H]3c3ccccc3)C(=O)[C@@H]2C1 | – |
| 7.68 | 7.15 | 56 | 2.7 | 8 | – | O=C(Nc1ccccc1-c1ccccc1)N1CCN2C(=O)N([C@H]3C[C@@H]3c3ccccc3)C(=O)[C@@H]2C1 | CC50 [8]: 2 nM; fraction unbound [10]: 0.044; inhibition at 10 µM (CYP2C9): 50%; inhibition at 10 µM (CYP3A4): 50% |
| 7.92 | 7.92 | 54 | 4.9 | 6.7 | 31 | O=C(Nc1cccnc1-c1ccccc1)N1CCN2C(=O)N([C@H]3C[C@@H]3c3ccccc3)C(=O)[C@@H]2C1 | – |
| 6.74 | 6.28 | – | – | – | – | O=C(Nc1c(Cl)cc(F)cc1Cl)N1CCN2C(=O)N([C@H]3C[C@@H]3c3ccccc3)C(=O)[C@@H]2C1 | – |
| 5.77 | – | – | – | – | – | O=C(Nc1cccc(Cl)c1Cl)N1CCN2C(=O)N([C@@H]3C[C@H]3c3ccccc3)C(=O)[C@H]2C1 | – |
| 7.72 | 7.22 | – | – | – | – | C[C@@]12CN(C(=O)Nc3ccccc3-c3ccccc3)CCN1C(=O)N([C@H]1C[C@@H]1c1ccccc1)C2=O | – |
| 7.32 | – | – | – | – | – | O=C(Nc1ccccc1-c1ccccc1)N1CCN2C(=O)N(C3CC3c3ccccc3)C(=O)C2C1 (stereo in doubt; 3) | – |
| 7.80 | 7.66 | 48 | 3.8 | 6 | 43 | N#Cc1cccc(-c2ncccc2NC(=O)N2CCN3C(=O)N([C@H]4C[C@@H]4c4ccccc4)C(=O)[C@@H]3C2)c1 | – |
| 5.92 | 5.80 | – | – | – | – | C[C@]12CN(C(=O)Nc3ccccc3-c3ccccc3)CCN1C(=O)N([C@H]1C[C@@H]1c1ccccc1)C2=O | – |
| 8.15 | 8.05 | – | – | – | – | O=C(Nc1ccnn1-c1cccc(F)c1)N1CCN2C(=O)N([C@H]3C[C@@H]3c3ccccc3)C(=O)[C@@H]2C1 | – |
| 6.19 | – | – | – | – | – | O=C(Nc1cccc(Cl)c1Cl)N1CCN2C(=O)N([C@H]3C[C@@H]3c3ccccc3)C(=O)[C@H]2C1 | – |
| 7.46 | – | – | – | – | – | O=C(Nc1ccccc1-c1ccccc1)N1CCN2C(=O)N(C3CC3c3ccccc3)C(=O)C2C1 (stereo in doubt; 6) | – |
| 7.00 | 6.35 | 2 | 5.4 | 0.5 | 56 | N#Cc1cc(Cl)c(NC(=O)N2CCN3C(=O)N([C@H]4C[C@@H]4c4ccccc4)C(=O)[C@@H]3C2)c(Cl)c1 | – |
